Experimental data taken from ChEMBL document CHEMBL1154352, “Toll-like receptor 7 selective synthetic oligoribonucleotide agonists: synthesis and structure-activity relationship studies” (J Med Chem, 2009).
Activity calls are given as the source filed them. No cut-off for these calls is given here.

Assays:
[1] = tested on: PBMC; experiment: Immunomodulatory activity in human PBMC assessed as induction of MCP1 after 24 hrs; type: functional, cell-based
In short: (§1)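 Human PBMCs plated at 5 × 10^6 cells/mL; compounds dissolved in PBS added at various concentrations, 37 °C for 24 h. Supernatant cytokines/chemokines quantified with human Luminex multiplex kit.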

[2] = tested on: PBMC; experiment: Immunomodulatory activity in human PBMC assessed as induction of TNFalpha at 50 ug/ml after 24 hrs; type: functional, cell-based; in short: as §1
[3] = tested on: PBMC; experiment: Immunomodulatory activity in human PBMC assessed as induction of IL6 at 50 ug/ml after 24 hrs; type: functional, cell-based; in short: as §1
[4] = tested on: PBMC; experiment: Immunomodulatory activity in human PBMC assessed as induction of IL12 at 50 ug/ml after 24 hrs; type: functional, cell-based; in short: as §1
[5] = species on record: Homo sapiens; experiment: Immunostimulatory activity in human mDC assessed as induction of IL6 at 100 ug/ml after 24 hrs; type: functional
In short: (§2)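 Human mDCs isolated from PBMCs by CD19+ B-cell depletion then BDCA1 positive selection; plated at 1 × 10^6 cells/mL, compounds in PBS, 37 °C for 24 h; supernatant cytokines by human Luminex multiplex. Representative of four independent experiments.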

[6] = species on record: Homo sapiens; experiment: Immunostimulatory activity in human pDC assessed as induction of IFNalpha at 100 ug/ml after 24 hrs; type: functional
In short: (§3)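 Human pDCs plated at 1 × 10^6 cells/mL; compounds in PBS added, 37 °C for 24 h; supernatant cytokines/chemokines by human Luminex multiplex kit.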

[7] = species on record: Homo sapiens; experiment: Immunostimulatory activity in human pDC assessed as induction of IP10 at 100 ug/ml after 24 hrs; type: functional; in short: as §3
[8] = tested on: PBMC; experiment: Immunomodulatory activity in human PBMC assessed as induction of IFNalpha at 50 ug/ml after 24 hrs; type: functional, cell-based; in short: as §1
[9] = species on record: Homo sapiens; experiment: Immunostimulatory activity in human mDC assessed as induction of IFNalpha at 100 ug/ml after 24 hrs; type: functional; in short: as §2
[10] = tested on: Mus musculus; experiment: Immunomodulatory activity in C57BL/6 mouse assessed as induction of IL12 release at 25 mg/kg, sc after 2 hrs by ELISA; type: functional, organism-based; set-up: dose 25 mg/kg
In short: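 Female C57BL/6 wild-type mice, 5–8 weeks old, n=3; compounds given subcutaneously at 10 or 25 mg/kg. Retro-orbital blood at 2 h; serum cytokines by mouse Luminex multiplex or IL-12 ELISA.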

[11] = tested on: PBMC; experiment: Immunomodulatory activity in human PBMC assessed as induction of MIP1alpha at 50 ug/ml after 24 hrs; type: functional, cell-based; in short: as §1
[12] = tested on: PBMC; experiment: Immunomodulatory activity in human PBMC assessed as induction of MIP1beta at 50 ug/ml after 24 hrs; type: functional, cell-based; in short: as §1
[13] = tested on: PBMC; experiment: Immunomodulatory activity in human PBMC assessed as induction of IL1-beta after 24 hrs; type: functional, cell-based; in short: as §1
[14] = molecular target: Toll-like receptor 3 (Homo sapiens) (UniProt O15455); experiment: Activation of human TLR3 expressed in HEK293 assessed as induction of NF-kappaB activity reporter gene assay; type: cell-based
[15] = tested on: PBMC; experiment: Immunomodulatory activity in human PBMC assessed as induction of IP10 at 50 ug/ml after 24 hrs; type: functional, cell-based; in short: as §1
[16] = tested on: PBMC; experiment: Immunomodulatory activity in human PBMC assessed as induction of MIP1beta after 24 hrs; type: functional, cell-based; in short: as §1
[17] = species on record: Homo sapiens; experiment: Immunostimulatory activity in human mDC assessed as induction of IP10 at 100 ug/ml after 24 hrs; type: functional; in short: as §2
[18] = tested on: PBMC; experiment: Immunomodulatory activity in human PBMC assessed as induction of TNFalpha after 24 hrs; type: functional, cell-based; in short: as §1
[19] = species on record: Homo sapiens; experiment: Immunostimulatory activity in human mDC assessed as induction of TNFalpha at 100 ug/ml after 24 hrs; type: functional; in short: as §2
[20] = species on record: Homo sapiens; experiment: Immunostimulatory activity in human pDC assessed as induction of IL6 at 100 ug/ml after 24 hrs; type: functional; in short: as §3
[21] = molecular target: T1, Toll-like receptor 8 (Homo sapiens) (UniProt Q9NR97); experiment: Activation of human TLR8 expressed in HEK293XL assessed as fold induction of NF-kappaB activity at 50 ug/ml after 18 hrs by reporter gene assay relative to control
T1 sequence (whole entry): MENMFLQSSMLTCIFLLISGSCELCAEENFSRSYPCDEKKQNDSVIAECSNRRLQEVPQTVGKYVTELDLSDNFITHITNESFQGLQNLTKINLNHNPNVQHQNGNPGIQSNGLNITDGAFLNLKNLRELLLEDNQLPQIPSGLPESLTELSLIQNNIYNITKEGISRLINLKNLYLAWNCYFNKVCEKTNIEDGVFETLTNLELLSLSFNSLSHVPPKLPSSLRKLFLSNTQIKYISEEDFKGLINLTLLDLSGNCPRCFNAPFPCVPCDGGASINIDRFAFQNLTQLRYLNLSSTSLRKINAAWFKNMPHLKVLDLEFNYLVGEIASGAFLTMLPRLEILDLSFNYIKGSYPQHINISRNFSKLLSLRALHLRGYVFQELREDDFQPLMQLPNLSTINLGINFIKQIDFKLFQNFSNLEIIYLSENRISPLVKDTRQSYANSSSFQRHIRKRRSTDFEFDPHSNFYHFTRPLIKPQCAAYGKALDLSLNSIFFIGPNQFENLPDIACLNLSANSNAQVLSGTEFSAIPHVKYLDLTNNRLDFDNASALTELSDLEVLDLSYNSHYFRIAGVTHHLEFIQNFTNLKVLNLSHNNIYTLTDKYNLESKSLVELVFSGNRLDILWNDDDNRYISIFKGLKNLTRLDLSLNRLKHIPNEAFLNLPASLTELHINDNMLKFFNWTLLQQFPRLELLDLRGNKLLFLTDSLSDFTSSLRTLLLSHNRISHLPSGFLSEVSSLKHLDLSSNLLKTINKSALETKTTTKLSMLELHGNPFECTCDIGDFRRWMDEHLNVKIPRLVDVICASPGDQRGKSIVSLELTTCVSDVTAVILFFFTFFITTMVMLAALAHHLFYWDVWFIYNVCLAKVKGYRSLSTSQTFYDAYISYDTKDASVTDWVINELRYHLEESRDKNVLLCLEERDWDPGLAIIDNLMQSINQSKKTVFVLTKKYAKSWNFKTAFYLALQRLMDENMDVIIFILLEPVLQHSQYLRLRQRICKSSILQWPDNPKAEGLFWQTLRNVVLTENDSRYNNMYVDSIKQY
In short: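 HEK293 cells stably expressing human TLR7 or TLR8, transiently transfected with SEAP reporter plasmid; medium replaced, SIMRA compounds added, 18 h incubation. Supernatant SEAP measured by QuantiBlue; expressed as fold increase in NF-κB activity over PBS control. Tabulated data at 50 μg/mL, representative of three independent experiments.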

[22] = tested on: PBMC; experiment: Immunomodulatory activity in human PBMC assessed as induction of IL1-beta at 50 ug/ml after 24 hrs; type: functional, cell-based; in short: as §1
[23] = Metabolic stability in human serum assessed as full length product remaining after 10 mins by HPLC; type: ADME, cell-free; conditions: read-out: Stability
In short: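 About 0.5 A260 units compound in 1% human serum in PBS, 37 °C; aliquot taken at 10 min, analysed by anion-exchange HPLC for percent intact full-length product.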

[24] = species on record: Homo sapiens; experiment: Immunostimulatory activity in human mDC assessed as induction of IL12 at 100 ug/ml after 24 hrs; type: functional; in short: as §2
[25] = tested on: PBMC; experiment: Immunomodulatory activity in human PBMC assessed as induction of MCP1 at 50 ug/ml after 24 hrs; type: functional, cell-based; in short: as §1

Toll-like receptor 3 (Homo sapiens), sequence (O15455 whole entry): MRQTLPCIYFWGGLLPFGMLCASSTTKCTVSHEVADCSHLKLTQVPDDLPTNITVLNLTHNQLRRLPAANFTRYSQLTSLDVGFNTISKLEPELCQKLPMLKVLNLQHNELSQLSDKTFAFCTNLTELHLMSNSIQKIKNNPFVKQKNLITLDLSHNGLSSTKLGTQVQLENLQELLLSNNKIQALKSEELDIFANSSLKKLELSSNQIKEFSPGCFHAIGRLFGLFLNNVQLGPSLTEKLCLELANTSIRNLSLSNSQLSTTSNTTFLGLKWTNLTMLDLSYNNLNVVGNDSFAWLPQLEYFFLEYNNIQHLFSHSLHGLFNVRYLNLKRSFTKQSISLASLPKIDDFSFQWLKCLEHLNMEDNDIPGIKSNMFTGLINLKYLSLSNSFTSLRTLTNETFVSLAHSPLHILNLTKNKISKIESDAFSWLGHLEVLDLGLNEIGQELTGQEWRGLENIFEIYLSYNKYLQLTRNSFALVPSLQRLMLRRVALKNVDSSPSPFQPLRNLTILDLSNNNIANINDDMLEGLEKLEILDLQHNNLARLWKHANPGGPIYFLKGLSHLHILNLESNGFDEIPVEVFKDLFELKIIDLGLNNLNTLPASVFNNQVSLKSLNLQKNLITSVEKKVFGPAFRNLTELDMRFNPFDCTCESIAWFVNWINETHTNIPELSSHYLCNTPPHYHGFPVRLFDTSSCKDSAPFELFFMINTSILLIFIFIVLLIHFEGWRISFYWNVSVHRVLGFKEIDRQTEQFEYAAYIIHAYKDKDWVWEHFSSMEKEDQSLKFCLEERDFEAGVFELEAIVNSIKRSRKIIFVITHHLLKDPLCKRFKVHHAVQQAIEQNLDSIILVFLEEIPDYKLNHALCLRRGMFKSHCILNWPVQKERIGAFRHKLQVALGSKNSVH

SMILES | Activity [1] | Activity [2] [pg/mL] | Activity [3] [pg/mL] | Activity [4] [pg/mL] | Activity [5] | Activity [6] | Activity [7] | Activity [8] [pg/mL] | Activity [9] | Activity [10] | Activity [11] [pg/mL] | Activity [12] [pg/mL] | Activity [13] | Activity [14] | Activity [15] [pg/mL] | Activity [16] | Activity [17] | Activity [18] | Activity [19] | Activity [20] | other results
Nc1ccn([C@@H]2O[C@H](COP(=O)(S)O[C@H]3[C@@H](O)[C@H](n4cnc5c(N)ncnc54)O[C@@H]3COP(=O)(S)O[C@H]3[C@@H](O)[C@H](n4cnc5c(N)ncnc54)O[C@@H]3CO)[C@@H](OP(=O)(S)OC[C@H]3O[C@@H](n4ccc(=O)[nH]c4=O)[C@H](O)[C@@H]3OP(=O)(S)OC[C@H]3O[C@@H](n4ccc5c(=O)[nH]c(N)nc54)[C@H](O)[C@@H]3OP(=O)(S)OC[C@H]3O[C@@H](n4cnc5c(N)ncnc54)[C@H](O)[C@@H]3OP(=O)(S)OC[C@H]3O[C@@H](n4ccc(N)nc4=O)[C@H](O)[C@@H]3OP(=O)(S)OC[C@H]3O[C@@H](n4ccc5c(=O)[nH]c(N)nc54)[C@H](O)[C@@H]3OP(=O)(S)OC[C@H]3O[C@@H](n4ccc(N)nc4=O)[C@H](O)[C@@H]3OP(=O)(S)OC[C@H]3O[C@@H](n4ccc(=O)[nH]c4=O)[C@H](O)[C@@H]3OP(=O)(S)OC[C@H]3O[C@@H](n4ccc(=O)[nH]c4=O)[C@H](O)[C@@H]3OP(=O)(S)OCC(O)COP(=O)(S)O[C@H]3[C@@H](O)[C@H](n4ccc(=O)[nH]c4=O)O[C@@H]3COP(=O)(S)O[C@H]3[C@@H](O)[C@H](n4ccc(=O)[nH]c4=O)O[C@@H]3COP(=O)(S)O[C@H]3[C@@H](O)[C@H](n4ccc(N)nc4=O)O[C@@H]3COP(=O)(S)O[C@H]3[C@@H](O)[C@H](n4ccc5c(=O)[nH]c(N)nc54)O[C@@H]3COP(=O)(S)O[C@H]3[C@@H](O)[C@H](n4ccc(N)nc4=O)O[C@@H]3COP(=O)(S)O[C@H]3[C@@H](O)[C@H](n4cnc5c(N)ncnc54)O[C@@H]3COP(=O)(S)O[C@H]3[C@@H](O)[C@H](n4ccc5c(=O)[nH]c(N)nc54)O[C@@H]3COP(=O)(S)O[C@H]3[C@@H](O)[C@H](n4ccc(=O)[nH]c4=O)O[C@@H]3COP(=O)(S)O[C@H]3[C@@H](O)[C@H](n4ccc(N)nc4=O)O[C@@H]3COP(=O)(S)O[C@H]3[C@@H](O)[C@H](n4cnc5c(N)ncnc54)O[C@@H]3COP(=O)(S)O[C@H]3[C@@H](O)[C@H](n4cnc5c(N)ncnc54)O[C@@H]3CO)[C@H]2O)c(=O)n1 (stereo not given in full) | Dose-dependent effect | 39 | 791 | 223 | Active | Active | Active | 434 | Active | Active | 2200 | 5880 | Dose-dependent effect | inactive | 1020 | Dose-dependent effect | Active | Dose-dependent effect | Active | Active | fold change (FC) [21]: 0.4; Activity [22]: 47 pg/mL; remaining at 10 min [23]: 87%; Activity [24]: Active; Activity [25]: 42100 pg/mL
Nc1ccn([C@@H]2O[C@H](COP(=O)(S)O[C@H]3[C@@H](O)[C@H](n4cnc5c(N)ncnc54)O[C@@H]3CO)[C@@H](OP(=O)(S)OC[C@H]3O[C@@H](n4ccc(=O)[nH]c4=O)[C@H](O)[C@@H]3OP(=O)(S)OC[C@H]3O[C@@H](n4ccc5c(=O)[nH]c(N)nc54)[C@H](O)[C@@H]3OP(=O)(S)OC[C@H]3O[C@@H](n4ccc(N)nc4=O)[C@H](O)[C@@H]3OP(=O)(S)OC[C@H]3O[C@@H](n4ccc5c(=O)[nH]c(N)nc54)[C@H](O)[C@@H]3OP(=O)(S)OC[C@H]3O[C@@H](n4cnc5c(N)ncnc54)[C@H](O)[C@@H]3OP(=O)(S)OC[C@H]3O[C@@H](n4ccc5c(=O)[nH]c(N)nc54)[C@H](O)[C@@H]3OP(=O)(S)OC[C@H]3O[C@@H](n4ccc(N)nc4=O)[C@H](O)[C@@H]3OP(=O)(S)OC[C@H]3O[C@@H](n4ccc(=O)[nH]c4=O)[C@H](O)[C@@H]3OP(=O)(S)OC[C@H]3O[C@@H](n4ccc(=O)[nH]c4=O)[C@H](O)[C@@H]3OP(=O)(S)OCC(O)COP(=O)(S)O[C@H]3[C@@H](O)[C@H](n4ccc(=O)[nH]c4=O)O[C@@H]3COP(=O)(S)O[C@H]3[C@@H](O)[C@H](n4ccc(=O)[nH]c4=O)O[C@@H]3COP(=O)(S)O[C@H]3[C@@H](O)[C@H](n4ccc(N)nc4=O)O[C@@H]3COP(=O)(S)O[C@H]3[C@@H](O)[C@H](n4ccc5c(=O)[nH]c(N)nc54)O[C@@H]3COP(=O)(S)O[C@H]3[C@@H](O)[C@H](n4cnc5c(N)ncnc54)O[C@@H]3COP(=O)(S)O[C@H]3[C@@H](O)[C@H](n4ccc5c(=O)[nH]c(N)nc54)O[C@@H]3COP(=O)(S)O[C@H]3[C@@H](O)[C@H](n4ccc(N)nc4=O)O[C@@H]3COP(=O)(S)O[C@H]3[C@@H](O)[C@H](n4ccc5c(=O)[nH]c(N)nc54)O[C@@H]3COP(=O)(S)O[C@H]3[C@@H](O)[C@H](n4ccc(=O)[nH]c4=O)O[C@@H]3COP(=O)(S)O[C@H]3[C@@H](O)[C@H](n4ccc(N)nc4=O)O[C@@H]3COP(=O)(S)O[C@H]3[C@@H](O)[C@H](n4cnc5c(N)ncnc54)O[C@@H]3CO)[C@H]2O)c(=O)n1 (stereo not given in full) | Dose-dependent effect | 256 | 2580 | 337 | Active | Active | Active | 266 | Active | Active | 4890 | 8980 | Dose-dependent effect | inactive | 395 | Dose-dependent effect | Active | Dose-dependent effect | Active | Active | fold change (FC) [21]: 1.7; Activity [22]: 196 pg/mL; remaining at 10 min [23]: 71%; Activity [24]: Active; Activity [25]: 51400 pg/mL
